ChEMBL document CHEMBL1255303, “In vitro and in vivo antifungal activities of T-2307, a novel arylamidine” (2008)
In brackets after ≈: the same amount, converted by molar mass.

Columns and labels:
Type in all cases: functional
Aspergillus fumigatus [1] = test: Antifungal activity against Aspergillus fumigatus IFM 49895 after 48 hrs by broth microdilution method; conditions: IFM 49895, 48 h
Method in brief: (§1)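 CLSI M27-A2 (yeasts) / M38-A (moulds) broth microdilution in RPMI 1640 buffered to pH 7.0 with 0.165 M MOPS. Malassezia furfur got the same medium supplemented with glucose, bile salts, glycerol, glycerol monostearate and Tween 20. Final inoculum 0.65 × 10^3–2.5 × 10^3 CFU/ml for yeasts and 0.87 × 10^4–3.8 × 10^4 CFU/ml for filamentous fungi. Incubation at 35°C except M. racemosus and F. solani, which were held at 30°C.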

Aspergillus nidulans = test: Antifungal activity against Aspergillus nidulans NBRC 33017 after 48 hrs by broth microdilution method; conditions: NBRC 33017, 48 h; method in brief: as §1
Candida albicans [2] = test: Antifungal activity against Candida albicans clinical isolates after 48 hrs by broth microdilution method
Method in brief: (§2)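 Clinical isolates from Japanese hospitals or culture collections were tested by broth microdilution in RPMI 1640-MOPS. Inoculum was 0.57 × 10^3–2.5 × 10^3 CFU/ml for yeasts and 0.4 × 10^4–3.3 × 10^4 CFU/ml for filamentous fungi. Incubation was at 35°C for about 48 h, or 72 h where footnoted. Results were summarised as MIC range, MIC50 and MIC90.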

Nakaseomyces glabratus = test: Antifungal activity against Candida glabrata ATCC 90030 after 48 hrs by broth microdilution method; conditions: ATCC 90030, 48 h; method in brief: as §1
Aspergillus flavus = test: Antifungal activity against Aspergillus flavus NBRC 6343 after 48 hrs by broth microdilution method; conditions: NBRC 6343, 48 h; method in brief: as §1
Candida albicans [3] = test: Antifungal activity against Candida albicans ATCC 10261 after 48 hrs by broth microdilution method; conditions: ATCC 10261, 48 h; method in brief: as §1
Aspergillus terreus = test: Antifungal activity against Aspergillus terreus NBRC 33026 after 48 hrs by broth microdilution method; conditions: NBRC 33026, 48 h; method in brief: as §1
[4] = system: Meyerozyma guilliermondii; test: Antifungal activity against Candida guilliermondii clinical isolates after 48 hrs by broth microdilution method; method in brief: as §2
Candida albicans [5] = test: Antifungal activity against Candida albicans ATCC MYA-573 after 47 hrs by broth microdilution method; conditions: ATCC MYA-573, 47 h
Method in brief: (§3)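 Fluconazole-resistant or susceptible-dose-dependent ATCC C. albicans strains were tested by CLSI M27-A2 broth microdilution in RPMI 1640–0.165 M MOPS, pH 7.0, with a final inoculum of 1.1–1.5 × 10^3 CFU/ml at 35°C for about 47 h. MIC was the lowest concentration with a prominent (~50%) turbidity decrease relative to growth control; amphotericin B was read at complete inhibition.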

Candida albicans [6] = test: Antifungal activity against Candida albicans ATCC MYA-2732 after 47 hrs by broth microdilution method; conditions: ATCC MYA-2732, 47 h
Method in brief: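 Fluconazole-resistant or susceptible-dose-dependent C. albicans ATCC strains were tested by broth microdilution in RPMI 1640-MOPS. Inoculum was 1.1 × 10^3–1.5 × 10^3 CFU/ml, with incubation at 35°C for about 47 h. Yeast MIC was read as about 50% turbidity decrease relative to growth control, except amphotericin B, read at complete inhibition.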

Candida parapsilosis = test: Antifungal activity against Candida parapsilosis NBRC 10219 after 48 hrs by broth microdilution method; conditions: Lodderomyces parapsilosis, NBRC 10219, 48 h
Method in brief: (§4)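 CLSI M27-A2 (yeasts) or M38-A (A. fumigatus) broth microdilution in RPMI 1640 buffered to pH 7.0 with 0.165 M MOPS. Final inocula were 0.65–2.5 × 10^3 CFU/ml for yeasts and 0.87–3.8 × 10^4 CFU/ml for filamentous fungi. Incubation was at 35°C for about 48 h (72 h for C. neoformans). MIC was the lowest concentration giving a prominent (~50%) turbidity drop versus growth control; amphotericin B required complete inhibition.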

Aspergillus fumigatus [7] = test: Antifungal activity against Aspergillus fumigatus TIMM 0063 after 48 hrs by broth microdilution method; conditions: TIMM 0063, 48 h; method in brief: as §1
Aspergillus niger = test: Antifungal activity against Aspergillus niger NBRC 33023 after 48 hrs by broth microdilution method; conditions: NBRC 33023, 48 h; method in brief: as §1
Malassezia furfur = test: Antifungal activity against Malassezia furfur NBRC 0656 after 48 hrs by broth microdilution method; conditions: NBRC 0656, 48 h; method in brief: as §1
Candida albicans [8] = test: Antifungal activity against Candida albicans ATCC MYA-1003 after 47 hrs by broth microdilution method; conditions: ATCC MYA-1003, 47 h; method in brief: as §3
Aspergillus fumigatus [9] = test: Antifungal activity against Aspergillus fumigatus ATCC 16424 after 48 hrs by broth microdilution method; conditions: ATCC 16424, 48 h; method in brief: as §4
Mucor racemosus = test: Antifungal activity against Mucor racemosus NBRC5403 after 24 hrs by broth microdilution method; conditions: NBRC5403, 24 h
Candida tropicalis = test: Antifungal activity against Candida tropicalis IFO 1400 after 48 hrs by broth microdilution method; conditions: IFO 1400, 48 h; method in brief: as §1
Cryptococcus neoformans = test: Antifungal activity against Cryptococcus neoformans ATCC 90113 after 72 hrs by broth microdilution method; conditions: ATCC 90113, 72 h; method in brief: as §1
Candida albicans [10] = test: Antifungal activity against Candida albicans ATCC 24433 after 48 hrs by broth microdilution method; conditions: ATCC 24433, 48 h; method in brief: as §4
Candida albicans [11] = test: Antifungal activity against Candida albicans TIMM 1623 after 48 hrs by broth microdilution method; conditions: TIMM 1623, 48 h; method in brief: as §1

`OC(Cn1cncn1)(Cn1cncn1)c1ccc(F)cc1F` [FLUCONAZOLE] gave an MFC (Aspergillus fumigatus [1]) of over 64 µg/mL, an MIC (Aspergillus fumigatus [1]) of over 64 µg/mL and an MFC (Aspergillus nidulans) of over 64 µg/mL. It also gave an MIC (Aspergillus nidulans) of 64 µg/mL (≈ 209 µM), an MIC (Candida albicans [2]) of 0.125 µg/mL (≈ 0.408 µM) and an MIC50 (Candida albicans [2]) of 0.125 µg/mL (≈ 0.408 µM). For the same compound, the MIC90 (Candida albicans [2]) was 0.25 µg/mL (≈ 0.816 µM), the MFC (Nakaseomyces glabratus) was over 64 µg/mL and the MIC (Nakaseomyces glabratus) was 8 µg/mL (≈ 26.1 µM). The MFC (Aspergillus flavus) was over 64 µg/mL, the MIC (Aspergillus flavus) was over 64 µg/mL and the MFC (Candida albicans [3]) was over 64 µg/mL. For the same compound, the MIC (Candida albicans [3]) was 0.125 µg/mL (≈ 0.408 µM), the MFC (Aspergillus terreus) was over 64 µg/mL and the MIC (Aspergillus terreus) was over 64 µg/mL. It also gave an MIC50 [4] of 4 µg/mL (≈ 13.1 µM), an MIC90 [4] of 8 µg/mL (≈ 26.1 µM) and an MIC (Candida albicans [5]) of over 64 µg/mL. For the same compound, the MIC (Candida albicans [6]) was 16 µg/mL (≈ 52.2 µM), the MFC (Candida parapsilosis) was over 64 µg/mL and the MIC (Candida parapsilosis) was 1 µg/mL (≈ 3.27 µM). For the same compound, the MFC (Aspergillus fumigatus [7]) was over 64 µg/mL, the MIC (Aspergillus fumigatus [7]) was over 64 µg/mL and the MFC (Aspergillus niger) was over 64 µg/mL. It also gave an MIC (Aspergillus niger) of over 64 µg/mL, an MFC (Malassezia furfur) of over 64 µg/mL and an MIC (Malassezia furfur) of 4 µg/mL (≈ 13.1 µM). The MIC (Candida albicans [8]) was 64 µg/mL (≈ 209 µM), the MFC (Aspergillus fumigatus [9]) was over 64 µg/mL and the MIC (Aspergillus fumigatus [9]) was over 64 µg/mL. The MFC (Mucor racemosus) was over 64 µg/mL, the MIC (Mucor racemosus) was over 64 µg/mL and the MFC (Candida tropicalis) was over 64 µg/mL. The MIC (Candida tropicalis) was 2 µg/mL (≈ 6.53 µM), the MFC (Cryptococcus neoformans) was over 64 µg/mL and the MIC (Cryptococcus neoformans) was 4 µg/mL (≈ 13.1 µM). It also gave an MFC (Candida albicans [10]) of over 64 µg/mL, an MIC (Candida albicans [10]) of 0.125 µg/mL (≈ 0.408 µM) and an MFC (Candida albicans [11]) of over 64 µg/mL. It also gave an MIC (Candida albicans [11]) of 0.125 µg/mL (≈ 0.408 µM).
